Shown are actives, neighbours in structure and some others; about 2.1% of the full set was active somewhere.
STEP inh = STEP (human) phosphatase inhibition; P54829; 0.25% of 360,000 active; AID 588621; recombinant STEP, OMFP fluorogenic substrate, fluorescence; inhibition, % at 20 µM;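 active = inhibition at 20 µM, scaled per plate between control wells, above about 37%, limit read from the data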;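 also: 0% = DMSO with enzyme and substrate and 100% = substrate only without enzyme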
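Assay system: isolated STEP enzyme / Timing: 20 min at room temperature, dark / Doses: 20 µM, 1% DMSO / Technique: fluorescence intensity, excitation 480 nm, emission 540 nm / Reagent: fluorogenic phosphatase substrate OMFP at 25 µM final / Measure: percent inhibition scaled to no-enzyme and uninhibited-enzyme controls, plate-pattern corrected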
Scp-1 inhibitor = blocks human Scp-1 phosphatase activity; AID 493091; 0.88% of 340,000 active; Q9GZU7; inhibition, % at 20 µM; Recombinant Scp1, phosphopeptide, malachite green phosphate absorbance;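 active = inhibition above about 50% at 20 µM, limit read from the data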;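 also: plate controls were DMSO wells with enzyme for no effect and wells lacking enzyme for full effect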
Target sequence (Q9GZU7 76-261 limits assumed): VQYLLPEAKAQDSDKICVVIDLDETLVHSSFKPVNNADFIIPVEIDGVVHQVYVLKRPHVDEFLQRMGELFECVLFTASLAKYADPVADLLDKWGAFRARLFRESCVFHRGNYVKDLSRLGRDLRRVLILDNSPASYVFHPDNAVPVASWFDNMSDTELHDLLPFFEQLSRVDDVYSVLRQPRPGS
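System: SCP-1 catalytic domain; Reagent: Phospho 17-mer peptide substrate; Doses: one concentration, 20 µM, with 1.0% DMSO; Incubation: 45 min room-temperature reaction, 5 min colour, 30 min stabiliser; Signal: Phosphate-binding colour reagent, absorbance read at 630 nm.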
DNMT1 block = inhibitors of human DNMT1 | P26358 | DNMT1 molecular beacon, Hinp1I cleavage, fluorescence | inhibition (reported as % activation of signal), % at 10 µM | 0.83% of 360,000 active | AID 588458; in the data active = inhibition above about 50%
GRK2 inh = blocks RNA aptamer binding to human GRK2; P25098; bead flow cytometry, FAM-aptamer displacement from GRK2; inhibition of aptamer binding, % at 10 µM; 0.59% of 330,000 active;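 active = inhibition of aptamer binding above 40%, roughly 3 SD of noise, on plates passing a quality check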;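 also: median bead fluorescence of bound FAM aptamer so fluorescent compounds give negative values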
LMPTP block = blocks human LMPTP phosphatase; P24666; recombinant LMPTP-A, OMFP fluorogenic substrate, fluorescence intensity; inhibition, % at 20 µM; 0.22% of 360,000 active; AID 651560;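 active = compounds that cut the enzyme signal by at least half of the control window in the single-dose screen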;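 also: plate controls were DMSO wells with enzyme plus substrate for no effect and substrate without enzyme for full effect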
Target sequence (P24666 whole entry, looked up): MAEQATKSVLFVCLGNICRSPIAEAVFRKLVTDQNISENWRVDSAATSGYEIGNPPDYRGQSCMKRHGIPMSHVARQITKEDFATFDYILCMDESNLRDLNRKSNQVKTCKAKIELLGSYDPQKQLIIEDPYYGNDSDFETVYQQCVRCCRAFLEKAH
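Test system – LMPTP-A phosphatase enzyme · Quantity – 0.625 nM LMPTP-A final · Reagent – OMFP substrate, 400 µM final · Dosing – one test concentration per compound, 20 µM, with 3% DMSO overall · Timing – 50 min enzyme reaction at room temperature, protected from light · Detection – fluorescence intensity · Controls – substrate-only low control, DMSO enzyme-plus-substrate high control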
SUMO1 PPI mod = alters human SUMO1 binding to SIM partners | P63165 | SUMO1 binding to a labelled peptide, TR-FRET, 1 h | inhibition, % at 20 µM | 0.33% of 360,000 active | AID 602429; in the data active = inhibition above about 37%
Target sequence (P63165 whole entry, looked up): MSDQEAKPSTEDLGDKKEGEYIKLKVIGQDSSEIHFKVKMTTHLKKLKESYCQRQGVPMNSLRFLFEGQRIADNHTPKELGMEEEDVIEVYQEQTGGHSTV
DNMT1 confirm = confirmation of human DNMT1 inhibitors. inhibition, % at 10 µM. DNMT1 molecular beacon HinP1I cleavage, fluorescence. shares compounds with DNMT1 block. 8% of 2,300 active;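 active = average inhibition of at least 30% in the single-concentration confirmation test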
DNMT1 interf = shows spectral interference in the DNMT1 beacon assay | shares compounds with DNMT1 block | DNMT1 molecular beacon spectral interference counterscreen, fluorescence 485/520 | activation (fluorescence interference), % at 10 µM | 1% of 2,300 active | AID 602387;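 active = activation of at least 30% at 10 µM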;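 also: DNMT1 catalytic domain with a HinP1I cleavage step and a FAM/dabcyl DNA beacon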
Numbers without * were called inactive; x = no result given.

SMILES	STEP inh	Scp-1 inhibitor	DNMT1 block	GRK2 inh	LMPTP block	SUMO1 PPI mod	DNMT1 confirm	DNMT1 interf
COc1ccc(C(=O)Nc2ccccc2C(=O)Nc2cccnc2)cc1	-1.5	-3.6	-1.5	1.0	0.6	3.0	x	x
CCOC(=O)Cn1cnc(C)c1	-0.5	-12.4	4.6	x	-1.2	0.5	x	x
COc1cc2c(cc1NC(=O)CSc1nnnn1-c1ccccc1)oc1ccccc12	-1.8	-4.3	52.0*	0.0	-1.0	-1.3	0.8	-3.1
CC1=C(C#N)c2nc(N)c(C#N)c(C)c2/C1=C\c1ccc(C)cc1	x	x	x	0.0	x	x	x	x
Cc1ccc(S(=O)(=O)N2CCOCC2)cc1C(=O)NCC1CCCCC1	1.9	-2.7	-0.1	0.0	0.1	1.0	x	x
COc1cc(CNc2ncc(-c3ccc(Br)cc3)n2C)cc(OC)c1O	2.1	0.8	2.5	0.0	-0.6	6.4	x	x
CCOC(=O)c1ccc(NC(=O)C2(c3ccccc3)CCOCC2)cc1	-3.4	-1.6	-0.4	0.0	-2.5	-3.7	x	x
CSc1sc(-c2n[nH]c(=S)n2C)c2c1C=CCC2	-0.3	4.0	65.5*	0.0	50.4*	9.0	-1.6	-6.5
COc1ccc(NC(=O)c2cc3c(=O)n(C)c4ccccc4c3s2)cc1OC	-3.7	-3.1	74.8*	0.0	0.6	4.2	2.3	-2.1
CCOc1ccc(S(=O)(=O)Nc2ccc(C(=O)NCc3ccncc3)cc2)cc1	-1.2	-2.2	-2.1	2.0	-0.3	0.1	x	x
Cc1ccc(C(=O)N[C@H](C(=O)OCc2cc(=O)n3c(n2)sc2ccccc23)C(C)C)cc1	6.0	45.8	84.0*	0.0	6.0	1.3	3.4	-0.7
O=C(Nc1ccc(N2CCCC2)cc1)c1ccc(Br)cc1	1.6	-0.6	57.5*	0.0	8.9	-54.1	12.9	-5.8
CCC(C)NC(=O)COC(=O)c1ccccc1OCC(=O)Nc1ccc(Br)cc1 (stereo not drawn)	-0.9	-4.6	50.9*	1.0	-1.8	-5.2	1.2	0.4
Cc1nnn(-c2nonc2N)c1C(=O)N/N=C/c1cccc2ccccc12	4.8	-6.9	59.7*	0.0	2.2	-2.8	5.6	2.2
COc1ccc(-c2cc(=O)oc3c(C)c(OC(=O)c4cccs4)ccc23)cc1	1.1	1.2	59.6*	4.0	1.7	1.2	3.0	-8.6
O=C(Nc1ccc(N2CCCC2)cc1)C(c1ccccc1)c1ccccc1	7.4	3.3	72.6*	0.0	3.6	7.9	2.2	-1.4
Cc1cc(C)c2nc(N3C(=O)C(O)=C(C(=O)c4ccco4)C3c3ccco3)sc2c1 (stereo not drawn)	24.2	51.6*	57.8*	4.0	22.6	16.6	14.8	-0.7
O=c1c(Cl)c(N/N=C/c2ccc(Cl)cc2)cnn1-c1ccccc1	3.1	19.5	80.0*	0.0	54.2*	-1.0	5.0	2.5
O=C(N/N=C/c1ccc2c(c1)OCO2)c1sc2cc(Cl)ccc2c1Cl	5.0	3.0	67.2*	0.0	1.9	-2.1	3.6	-4.6
CCc1cc(=O)oc2cc(C)c(CN3CCCC3)c(O)c12	2.7	6.7	86.6*	0.0	8.2	39.1	4.3	1.0
CC(C)Sc1nc2sc3c(c2c2nnc(SCC(=O)NCc4ccco4)n12)CCCC3	2.6	34.7	65.4*	3.0	8.3	18.1	3.3	1.2
N#Cc1ccc(-c2ccccc2)nc1SCC(=O)c1cc2ccccc2oc1=O	2.4	-6.2	69.5*	0.0	1.7	-1.5	1.5	4.7
CCC(C(=O)NC(C)(C)C)n1c(C(c2ccccc2)c2ccccc2)nc2ccccc21 (stereo not drawn)	x	x	x	x	0.7	-5.4	x	x
CC(=O)Nc1ccc(S(=O)(=O)NC(C)C(=O)NCC(c2ccco2)N(C)C)cc1 (stereo not drawn)	3.7	-3.9	-4.8	x	-3.1	-2.5	x	x
N#Cc1ccccc1/C=N/Nc1nc(-c2ccccc2)c2cc(Cl)ccc2n1	2.5	9.4	65.8*	0.0	11.4	-5.8	3.5	-2.6
SMILES	STEP inh	Scp-1 inhibitor	DNMT1 block	GRK2 inh	LMPTP block	SUMO1 PPI mod	DNMT1 confirm	DNMT1 interf
Cc1cc(C)cc(C(=O)NC(CC(N)=O)c2ccc(N3CCC(Cc4ccccc4)CC3)c([N+](=O)[O-])c2)c1 (stereo not drawn)	-1.2	-4.4	-8.4	0.0	3.1	2.3	x	x
O=C(/C=C/c1ccc2c(c1)OCO2)NCCS(=O)(=O)N1CCN(c2ccccc2)CC1	4.1	x	71.2*	x	1.3	1.2	6.2	3.7
O=c1oc2cc(O)ccc2c2ccccc12	0.2	10.8	11.4	1.0	1.4	2.1	x	x
CC[C@]12c3[nH]c4cc(CCC(=O)N(C)C)ccc4c3CCN1C(=O)[C@@H](CC(=O)NCc1cccc(C(F)(F)F)c1)C[C@@H]2C(=O)N1CCN(C(=O)c2ccco2)CC1	2.7	3.9	52.6*	0.0	-2.2	4.1	2.8	3.1
C/C=C/C(=O)Nc1cccc(C2=NOC3(C2)C[C@H](C(N)=O)N(C(=O)/C=C/C)C3)c1 (stereo partly drawn)	0.6	-3.5	-0.6	0.0	-1.8	-1.3	x	x
Oc1ccccc1C=Nc1cccc2ccccc12	-1.0	-9.4	-7.8	1.0	-1.5	0.0	x	x
COc1ccc(NC(=O)c2ccc(F)c(F)c2)c2ccccc12	0.2	-9.3	-0.6	0.0	0.7	-5.2	x	x
Cc1c(C)c2cc(Cl)c(OCC(=O)Nc3ccccn3)cc2oc1=O	-1.9	x	64.5*	x	-0.5	70.5*	2.7	3.7
CC(C)c1ccc(C2c3[nH]c4ccccc4c3C[C@H]3C(=O)N(c4ccccc4C(=O)N4CCC(C(=O)O)CC4)C(=O)N23)cc1 (stereo partly drawn)	-2.7	-1.3	-1.2	5.0	0.5	6.7	x	x
COCCN1C(=O)C(=O)/C(=C(/O)c2ccc(S(=O)(=O)N3CCCCC3)cc2)C1c1ccc(O)c(OC)c1 (stereo not drawn)	4.2	-3.8	0.4	2.0	3.2	-23.1	x	x
Cc1ccc(N2CC(C(=O)OCC(=O)NNC(=O)c3ccccc3)CC2=O)cc1 (stereo not drawn)	-1.3	-0.4	12.3	3.0	-1.0	7.5	x	x
O=C(N/N=C/c1cccc([N+](=O)[O-])c1)c1nc2ccccc2c(=O)[nH]1	1.6	-0.7	3.0	1.0	-2.1	-5.8	x	x
Cc1nn(Cc2ccccc2Cl)c(C)c1NC(=O)c1noc2c1CCCCC2	-2.6	-8.4	-1.8	6.0	-0.5	-0.2	x	x

Compound activity as filed in PubChem BioAssay.
